Assay results from ChEMBL document CHEMBL4706680, “Small-Molecule HSP27 Inhibitor Abolishes Androgen Receptors in Glioblastoma” (J Med Chem, 2021).
Calls of active or inactive are those of the source. The calls are words filed in the database; no cut-off is given here.

Assays:
[1] = biological target: Heat shock protein beta-1 (Homo sapiens) (UniProt P04792); assay: Inhibition of HSP27 in human U87 cells assessed as downregulation of androgen receptor by Western blot analysis; type: cell-based; settings: dose 25-100 nM
Sequence of Heat shock protein beta-1 (Homo sapiens) (P04792 whole entry): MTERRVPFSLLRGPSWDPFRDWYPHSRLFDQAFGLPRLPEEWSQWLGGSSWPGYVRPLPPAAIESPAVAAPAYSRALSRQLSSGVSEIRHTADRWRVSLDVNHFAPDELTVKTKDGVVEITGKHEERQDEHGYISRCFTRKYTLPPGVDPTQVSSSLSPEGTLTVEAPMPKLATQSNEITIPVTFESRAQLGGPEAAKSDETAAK
How it was run: (§1)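 Cells were treated in six-well plates (with or without MG132 where stated), then lysed in RIPA with protease inhibitors. 50 μg protein was run on 10% SDS-PAGE and transferred to PVDF. Membranes were blocked in 5% milk/TBS-T, probed with AR or AR-V7 antibodies overnight at 4 °C, and detected by chemiluminescence. Densitometry was used; n = 3.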

[2] = biological target: Heat shock protein beta-1 (Homo sapiens) (UniProt P04792); assay: Inhibition of HSP27 in human U87 cells assessed as reduction in AR expression level at 50 to 100 nM in presence of MG132 by Western blot analysis; type: cell-based; settings: dose 50-100 nM; how it was run: as §1
T98G [3] = assay: Downregulation of NKX3.1 mRNA expression in human T98G cells at 25 nM incubated for 12 hrs by qRT-PCR analysis; type: functional, cell-based
How it was run: (§2)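 T98G and U87 cells, 2 × 10^5 per well, adhered overnight and were treated at 25 nM for 12 h. RNA was extracted with RiboZol and DNase I-treated. AR, PSA and NKX3.1 were measured by real-time PCR, normalized to 18S by 2−ΔΔCt, three replicates per cDNA.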

T98G [4] = assay: Downregulation of PSA mRNA expression in human T98G cells at 25 nM incubated for 12 hrs by qRT-PCR analysis; type: functional, cell-based; how it was run: as §2
[5] = biological target: T1, Androgen receptor (Homo sapiens) (UniProt P10275); assay: Inhibition of AR transcriptional activity in human T98G cells assessed as reduction in AR mRNA expression at 25 nM incubated for 12 hrs by qRT-PCR analysis; type: cell-based; how it was run: as §2
T1 sequence (whole entry): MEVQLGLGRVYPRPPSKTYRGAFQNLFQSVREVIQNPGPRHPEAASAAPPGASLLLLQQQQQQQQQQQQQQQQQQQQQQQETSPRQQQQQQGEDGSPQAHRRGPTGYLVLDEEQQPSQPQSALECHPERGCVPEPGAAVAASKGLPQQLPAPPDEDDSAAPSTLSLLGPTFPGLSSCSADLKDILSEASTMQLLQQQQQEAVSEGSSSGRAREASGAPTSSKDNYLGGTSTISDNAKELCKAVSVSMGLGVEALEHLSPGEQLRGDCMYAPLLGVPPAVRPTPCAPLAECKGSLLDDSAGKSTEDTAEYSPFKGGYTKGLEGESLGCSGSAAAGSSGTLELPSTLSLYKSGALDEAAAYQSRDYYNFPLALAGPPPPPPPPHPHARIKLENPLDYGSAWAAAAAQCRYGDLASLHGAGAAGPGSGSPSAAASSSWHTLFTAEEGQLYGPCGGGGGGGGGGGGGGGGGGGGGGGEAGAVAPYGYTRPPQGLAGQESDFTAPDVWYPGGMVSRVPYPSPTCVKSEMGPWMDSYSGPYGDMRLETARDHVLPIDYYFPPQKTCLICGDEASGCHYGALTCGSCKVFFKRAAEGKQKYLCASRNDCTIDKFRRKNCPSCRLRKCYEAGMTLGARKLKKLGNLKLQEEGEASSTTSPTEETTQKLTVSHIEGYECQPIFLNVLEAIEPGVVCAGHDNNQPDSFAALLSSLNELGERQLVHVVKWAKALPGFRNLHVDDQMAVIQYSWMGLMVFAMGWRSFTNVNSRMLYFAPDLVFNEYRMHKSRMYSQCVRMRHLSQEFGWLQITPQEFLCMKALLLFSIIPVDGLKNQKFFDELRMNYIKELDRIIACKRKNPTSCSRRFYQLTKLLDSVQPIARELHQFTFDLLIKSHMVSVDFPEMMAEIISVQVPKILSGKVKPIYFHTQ

Mus musculus = assay: In vivo inhibition of HSP27 in human U87 cells xenografted in NCR nude mouse assessed as reduction in AR expression level in tumors at 20 mg/kg, ip administered thrice weekly for 14 days by Western blot analysis; type: functional, organism-based; settings: time 14.0 day
How it was run: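 Tumors from U87 flank xenografts in male nude mice dosed at 20 mg/kg IP or orally three times weekly for 14 days. The two tumors of each mouse were pooled and homogenized in RIPA with protease inhibitors and PMSF. AR was then measured by western blot; n = 4.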

[6] = biological target: Heat shock protein beta-1 (Homo sapiens) (UniProt P04792); assay: Inhibition of HSP27 in human T98G cells assessed as reduction in AR expression level at 100 nM incubated for 12 hrs by immunofluorescence analysis; type: cell-based
How it was run: (§3)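 T98G cells on coverslips, 24 h after seeding, were treated 12 h with 100 nM, DHT 10 nM, or both. Cells were fixed in 4% paraformaldehyde, permeabilized with 0.1% Triton X-100 and blocked with 1% BSA. They were stained 1 h each with AR and HSP27 primary and fluorescent secondary antibodies, with DAPI for nuclei.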

[7] = Toxicity in CD1 mouse assessed as acute pain at 80 mg/kg/day, ip administered thrice weekly and measured at day 10; type: organism-based; settings: in vivo, 72 h, time 3 day
How it was run: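 Male CD-1 mice, four per group, given 80 mg/kg in PBS IP three times weekly; vehicle DMSO. Mice were euthanized when toxicity signs appeared, otherwise at day 10. Body weight was recorded at first and last dosing days. Non-fasted cardiac blood was taken after euthanasia for an automated hematology analyzer.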

T98G [8] = assay: Antiproliferative activity against human T98G cells overexpressing AR assessed as reduction in cell viability incubated for 48 hrs by MTT assay; type: functional, cell-based
How it was run: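 MTT assay; 3000 cells/well in RPMI 1640 or DMEM with 10% FBS, seeded 24 h, then exposed 48 h to a range of concentrations in DMSO (final ≤0.1%); vehicle controls. MTT 1 mg/mL for 2 h at 37 °C, dye dissolved in DMSO, absorbance 570 nm; eight replicates; IC50 by nonlinear regression.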

U-87MG ATCC = assay: Downregulation of NKX3.1 mRNA expression in human U87 cells at 25 nM incubated for 12 hrs by qRT-PCR analysis; type: functional, cell-based; how it was run: as §2
[9] = biological target: Heat shock protein beta-1 (Homo sapiens) (UniProt P04792); assay: Inhibition of HSP27 in human T98G cells assessed as AR accumulation in nucleus at 100 nM incubated for 12 hrs in presence of DHT by immunofluorescence analysis; type: cell-based; how it was run: as §3
[10] = biological target: Heat shock protein beta-1 (Homo sapiens) (UniProt P04792); assay: Inhibition of HSP27 in human T98G cells assessed as induction of AR degradation at 25 to 100 nM by Western blot analysis; type: cell-based; settings: dose 25-100 nM; how it was run: as §1
U-87 MG = assay: Antitumor activity against human U87 cells xenografted in NCR nude mouse assessed as reduction in tumor size at 20 mg/kg, ip administered thrice weekly for 14 days by vernier caliper method; type: functional, organism-based; settings: U-87MG ATCC, time 14.0 day
How it was run: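 Male NCRNU nude mice, 5–6 weeks, 5 × 10^6 U87 cells in PBS injected subcutaneously into left and right flank (n = 4 mice, 8 tumors per group). Dosing began near 50 mm3: 20 mg/kg in PBS IP or oral, three times weekly for 14 days, vehicle DMSO. Calipers three times weekly, V = 2/3·d1·d2²; tumors weighed after CO2 euthanasia.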

inhibition [1]: Dose-dependent effect | inhibition [2]: inactive | inhibition [5]: Active | inhibition [6]: Active | inhibition [9]: inactive | inhibition [10]: Active
SMILES: COc1ccc(C(=O)Nc2ccc(NS(C)(=O)=O)c(OCc3cc(OC)ccc3OC)c2)cc1
inhibition (T98G [3]): Active | inhibition (T98G [4]): Active | inhibition (Mus musculus): Active | Activity [7]: Non-Toxic | IC50 (T98G [8]): 2.01 nM | inhibition (U-87MG ATCC): Active | Activity (U-87 MG): Active
